The text below walks through data of ChEMBL document CHEMBL3407438, “Discovery of potent, orally bioavailable, small-molecule inhibitors of WNT signaling from a cell-based pathway screen” (J Med Chem, 2015).

pIC50: −log10 of the molar value.

The term pIC50 denotes the IC50 on a negative log10 scale, so that one unit is a factor of ten. In general, Papp refers to the rate of passage across a membrane or cell layer, normalised by area and donor concentration. The clearance is the volume of plasma or blood freed of the substance per unit of time. The low end stands for inefficient removal, the high end for efficient removal. One may read the Tmax as the time at which the peak concentration occurs. The term AUC denotes concentration integrated over time. A lower AUC goes with low exposure. The half-life is the time needed for the level to fall by half in the phase considered. Broadly, the bioavailability is dose-corrected exposure relative to a reference, in per cent. A higher bioavailability goes with much systemic uptake.

A short description of data set [1]: Drug metabolism in human liver microsome at 10 uM after 30 mins by LC-MS analysis. It counts as ADME. Conditions: liver microsomes, read-out: Drug metabolism. In general terms: Liver microsomes are a subcellular fraction often used to study metabolism.
The nature of data set [2]: Drug metabolism in mouse liver microsome at 10 uM after 30 mins by LC-MS analysis. Format: ADME. Conditions: liver microsomes, read-out: Drug metabolism.
The nature of another data set: cells. It counts as cell-based. Conditions: Homo sapiens, 7dF3.
The nature of data set [3]: Apparent permeability in human Caco2 cells after 2 hrs by LC-MS/MS analysis. Format: ADME, cell-based, Caco-2. Conditions: caco-2, 2 h.
Data set [4] can be described thus: Clearance in NMRI mouse at 0.2 mg/kg, iv. It counts as ADME, organism-based. Further details: dose 0.2 mg/kg, route intravenous. Particulars: in vivo. An outline of the steps: (§1)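 Female NMRI mice (n = 5) given a single iv bolus (0.2 mg/kg per compound) or oral gavage (0.5 mg/kg per compound) as a cassette, in DMSO/PEG 200/water. Serial retro-orbital blood was drawn under isoflurane from 3 animals per route at 0.1 (iv), 0.25 (po), 0.5, 1, 2, 4 and 6 h. Plasma was quantified by LC–MS/MS.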

The nature of data set [5]: Volume of distribution at steady state in NMRI mouse at 0.2 mg/kg, iv. It counts as ADME, organism-based. Set-up: dose 0.2 mg/kg, route intravenous. Particulars: in vivo, read-out: Vdss. In short, it runs like this: as §1
Data set [6] is described as follows: Tmax in NMRI mouse at 0.2 mg/kg, iv. Format: ADME, organism-based. Set-up: dose 0.2 mg/kg, route intravenous. Conditions: in vivo. In short, it runs like this: as §1
Data set [7] is described as follows: AUC in NMRI mouse at 0.2 mg/kg, iv. It counts as ADME, organism-based. Particulars: plasma. Set-up: dose 0.2 mg/kg, route intravenous. An outline of the steps: as §1
Data set [8] can be described thus: Half life in NMRI mouse at 0.2 mg/kg, iv. Format: ADME, organism-based. Set-up: dose 0.2 mg/kg, route intravenous. Particulars: in vivo. In short, it runs like this:
as §1

Data set [9] can be described thus: Tmax in NMRI mouse at 0.5 mg/kg, po. It counts as ADME, organism-based. Set-up: dose 0.5 mg/kg, route oral. Particulars: in vivo. An outline of the steps:
as §1

Data set [10] in a line: AUC in NMRI mouse at 0.5 mg/kg, po. Conditions: plasma. It counts as ADME, organism-based. Further details: dose 0.5 mg/kg, route oral. An outline of the steps: as §1
Data set [11] can be described thus: Oral bioavailability in NMRI mouse at 0.5 mg/kg. It counts as ADME, organism-based. Particulars: in vivo.
The target of data set [12] is T1, Poly [ADP-ribose] polymerase tankyrase-1 (Homo sapiens, UniProt O95271).
T1 sequence (O95271 whole entry): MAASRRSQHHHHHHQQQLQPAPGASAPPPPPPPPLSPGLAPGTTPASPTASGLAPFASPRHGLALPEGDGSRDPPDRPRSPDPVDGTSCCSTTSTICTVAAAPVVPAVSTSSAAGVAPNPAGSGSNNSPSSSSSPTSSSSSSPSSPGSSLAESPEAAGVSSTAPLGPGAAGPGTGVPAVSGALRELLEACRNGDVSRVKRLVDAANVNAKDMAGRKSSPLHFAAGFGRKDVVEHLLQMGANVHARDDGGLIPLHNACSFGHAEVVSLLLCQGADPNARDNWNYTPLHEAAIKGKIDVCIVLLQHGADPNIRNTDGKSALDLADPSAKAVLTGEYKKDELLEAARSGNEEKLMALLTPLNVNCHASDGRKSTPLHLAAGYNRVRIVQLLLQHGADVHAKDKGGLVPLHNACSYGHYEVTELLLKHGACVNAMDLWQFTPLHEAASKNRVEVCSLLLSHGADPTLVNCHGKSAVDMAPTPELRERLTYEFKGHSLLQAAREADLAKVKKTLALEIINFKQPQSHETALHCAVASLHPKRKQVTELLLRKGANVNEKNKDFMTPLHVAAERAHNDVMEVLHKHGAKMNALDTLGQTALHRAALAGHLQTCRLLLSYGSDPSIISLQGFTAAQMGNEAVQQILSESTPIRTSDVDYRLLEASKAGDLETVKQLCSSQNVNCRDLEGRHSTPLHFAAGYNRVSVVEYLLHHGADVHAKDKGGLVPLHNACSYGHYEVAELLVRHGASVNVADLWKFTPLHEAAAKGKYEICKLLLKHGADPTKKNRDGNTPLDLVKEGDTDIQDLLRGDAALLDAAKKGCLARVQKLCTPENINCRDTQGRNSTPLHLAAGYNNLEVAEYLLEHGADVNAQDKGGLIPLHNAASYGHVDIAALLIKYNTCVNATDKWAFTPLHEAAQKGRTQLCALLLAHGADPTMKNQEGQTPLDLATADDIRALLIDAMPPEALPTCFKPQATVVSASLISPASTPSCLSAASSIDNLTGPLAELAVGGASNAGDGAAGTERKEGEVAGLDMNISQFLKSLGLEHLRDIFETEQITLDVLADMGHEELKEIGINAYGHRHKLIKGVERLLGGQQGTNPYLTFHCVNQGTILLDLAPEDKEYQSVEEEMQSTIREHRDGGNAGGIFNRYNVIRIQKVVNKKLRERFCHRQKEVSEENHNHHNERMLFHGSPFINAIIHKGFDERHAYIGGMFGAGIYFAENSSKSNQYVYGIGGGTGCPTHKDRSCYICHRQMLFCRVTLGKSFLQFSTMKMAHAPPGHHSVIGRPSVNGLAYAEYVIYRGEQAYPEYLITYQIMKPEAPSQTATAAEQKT
Kind of data set: Inhibition of GST-tagged TNKS1 (1023 to 1327 aa) (unknown origin) after 90 mins by HTRF assay. A general note: In TR-FRET formats the signal depends on donor and acceptor labels being close together.

Data set [13] has as its target T2, Poly [ADP-ribose] polymerase tankyrase-2 (Homo sapiens, UniProt Q9H2K2).
T2 sequence (Q9H2K2 whole entry): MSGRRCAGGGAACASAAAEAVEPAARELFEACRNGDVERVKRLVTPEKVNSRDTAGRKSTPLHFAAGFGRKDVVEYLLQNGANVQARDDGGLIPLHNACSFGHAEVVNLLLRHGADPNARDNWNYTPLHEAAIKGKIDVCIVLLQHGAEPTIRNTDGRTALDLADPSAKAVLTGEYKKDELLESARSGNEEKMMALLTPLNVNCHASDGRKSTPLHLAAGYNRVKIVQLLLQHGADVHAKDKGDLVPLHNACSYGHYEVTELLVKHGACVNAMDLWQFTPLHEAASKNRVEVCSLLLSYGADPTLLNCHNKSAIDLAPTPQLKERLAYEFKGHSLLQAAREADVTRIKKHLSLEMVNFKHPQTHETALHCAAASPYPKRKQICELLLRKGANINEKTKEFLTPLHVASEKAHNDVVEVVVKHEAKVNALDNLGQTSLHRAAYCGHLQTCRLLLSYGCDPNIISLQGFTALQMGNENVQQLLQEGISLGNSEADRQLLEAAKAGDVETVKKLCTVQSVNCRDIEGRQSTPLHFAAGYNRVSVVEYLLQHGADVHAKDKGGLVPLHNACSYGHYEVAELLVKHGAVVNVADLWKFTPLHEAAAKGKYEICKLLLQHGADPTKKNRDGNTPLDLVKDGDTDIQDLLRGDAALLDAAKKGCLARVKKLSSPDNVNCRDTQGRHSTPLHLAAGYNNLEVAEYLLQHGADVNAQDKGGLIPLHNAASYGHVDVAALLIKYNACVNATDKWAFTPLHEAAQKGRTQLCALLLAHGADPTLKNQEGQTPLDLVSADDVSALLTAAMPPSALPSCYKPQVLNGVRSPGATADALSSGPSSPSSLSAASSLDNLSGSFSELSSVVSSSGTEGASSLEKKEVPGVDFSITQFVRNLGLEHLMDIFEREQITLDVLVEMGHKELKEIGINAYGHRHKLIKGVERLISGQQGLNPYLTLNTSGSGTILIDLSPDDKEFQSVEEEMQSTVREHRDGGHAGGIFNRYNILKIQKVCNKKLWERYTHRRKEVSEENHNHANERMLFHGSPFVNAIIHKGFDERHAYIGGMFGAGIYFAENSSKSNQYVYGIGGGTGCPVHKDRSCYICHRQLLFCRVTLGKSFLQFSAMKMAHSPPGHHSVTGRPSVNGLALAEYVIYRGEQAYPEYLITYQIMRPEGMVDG
Kind of data set: Inhibition of GST-tagged TNKS2 (873 to 1166 aa) (unknown origin) after 90 mins by HTRF assay.

The nature of data set [14]: Kinetic solubility of the compound in phosphate buffer at pH 7.4. It counts as physicochemical.
Data set [15] is described as follows: Thermodynamic aqueous solubility of the compound in phosphate buffer at pH 7.4. Format: physicochemical. In short, it runs like this:
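Kinetic and thermodynamic aqueous solubilities were measured in phosphate buffer at pH 7.4.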

The target in another data set is Cytochrome P450 2C9 (Homo sapiens, UniProt P11712). Kind of data set: Inhibition of CYP2C9 (unknown origin). It counts as ADME.
Cytochrome P450 2C9, sequence (P11712 whole entry): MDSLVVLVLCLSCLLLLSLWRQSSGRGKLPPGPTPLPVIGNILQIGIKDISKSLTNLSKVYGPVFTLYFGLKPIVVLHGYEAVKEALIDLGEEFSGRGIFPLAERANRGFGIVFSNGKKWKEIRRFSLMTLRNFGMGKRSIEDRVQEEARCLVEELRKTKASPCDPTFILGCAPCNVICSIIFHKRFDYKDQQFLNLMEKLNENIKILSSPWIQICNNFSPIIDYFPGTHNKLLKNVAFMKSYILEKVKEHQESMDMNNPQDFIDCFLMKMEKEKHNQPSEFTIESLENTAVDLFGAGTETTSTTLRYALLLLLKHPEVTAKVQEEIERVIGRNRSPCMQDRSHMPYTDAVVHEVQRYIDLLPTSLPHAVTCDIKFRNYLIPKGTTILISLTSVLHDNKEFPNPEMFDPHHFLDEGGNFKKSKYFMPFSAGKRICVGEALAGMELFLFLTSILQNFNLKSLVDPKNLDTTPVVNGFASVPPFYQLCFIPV
The next data set deals with Cytochrome P450 3A4 (Homo sapiens, UniProt P08684). Kind of data set: Inhibition of CYP3A4 (unknown origin). Format: ADME.
Cytochrome P450 3A4, sequence (P08684 whole entry): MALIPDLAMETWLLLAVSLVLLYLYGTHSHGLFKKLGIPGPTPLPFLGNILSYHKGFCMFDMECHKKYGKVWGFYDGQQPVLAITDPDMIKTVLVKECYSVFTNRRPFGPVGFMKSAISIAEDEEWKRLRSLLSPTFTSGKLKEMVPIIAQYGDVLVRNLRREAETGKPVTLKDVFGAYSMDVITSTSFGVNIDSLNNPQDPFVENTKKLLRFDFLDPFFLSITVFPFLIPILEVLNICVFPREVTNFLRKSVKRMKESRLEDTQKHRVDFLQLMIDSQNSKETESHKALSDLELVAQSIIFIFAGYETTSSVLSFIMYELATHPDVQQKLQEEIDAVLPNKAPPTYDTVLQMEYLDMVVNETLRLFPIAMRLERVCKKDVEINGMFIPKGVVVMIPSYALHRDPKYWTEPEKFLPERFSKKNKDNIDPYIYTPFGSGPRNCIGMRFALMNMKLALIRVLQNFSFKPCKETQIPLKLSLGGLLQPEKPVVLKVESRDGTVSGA

On to `O=C1NCCC12CCN(c1c(Cl)cncc1-c1ccc(N3CCOCC3)cc1)CC2`, for which the values for the metabolised at 0.5 h, 10 µM in data set [1] and in [2] were 20% and 29%, respectively. The pIC50 was 7.52 in the data set “cells”; 4.72 in data set [12]; 4.80 in data set [13]; 5.54 against Cytochrome P450 2C9; 5.68 against Cytochrome P450 3A4. The Papp in data set [3] was found to be 37 ×10⁻⁶ cm/s. The same molecule registered a clearance in [4] of 65 mL/min/kg. The Vd in data set [5] was found to be 1.44 L/kg. Besides, the Tmax in [6] was 6 min; in data set [9], 15 min. Moreover, the AUC worked out at 50.8 ng·h/mL in [7] and 7.4 ng·h/mL in [10]. In addition, the half-life in data set [8] was 18.6 min. The bioavailability in data set [11] amounted to 6%. For the same molecule, the Kinetic_solubility in data set [14] was 164 µM. The Therm_solubility in data set [15] worked out at 17 µg/mL.
